In data set [1] the test system is Spodoptera frugiperda. Kind of data set: Insecticidal activity against Spodoptera frugiperda larvae in disk of maize leaf at 500 g/ha treated as spray. The data set is classed as functional, organism-based. In short, it runs like this:
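The same acetone/DMF/emulsifier formulation, diluted in emulsifier-containing water, was sprayed onto maize leaf disks. Dried disks were infested with fall armyworm larvae and mortality was assessed after a set time. "+" denotes ≥80% larvae killed; n.a. denotes no larvae killed.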

The subject of data set [2] is Phaedon cochleariae. Description: Insecticidal activity against Phaedon cochleariae larvae in disk of Chinese cabbage leaf at 4 g/ha treated as spray. The data set is classed as functional, organism-based. Put shortly: (§1)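 This was sprayed on Chinese cabbage leaf disks. Once dry, disks were infested with mustard beetle larvae and mortality was scored after a set time. "+" denotes ≥80% larvae killed; n.a. denotes none killed.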

Data set [3] concerns Sf9. Description: Cytotoxicity against Spodoptera frugiperda Sf9 cells assessed as chromatin condensation at 1 ppm after 48 hrs by fluorescence microscopy. Format: functional, cell-based. In short, it runs like this: (§2)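 Sf9 or CHO cells were seeded in chamber slides the day before treatment and exposed to compound for 48 h. They were then PBS-washed, fixed in ice-cold methanol for 10 min on ice, and rinsed with acetone. After rehydration in PBS, cells were stained with 2 µM DAPI for 30 min. Nuclei were examined by fluorescence microscopy (×40) for chromatin condensation or fragmentation.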

Data set [4] deals with CHO. Description: Cytotoxicity against CHO cells assessed as chromatin condensation after 24 hrs by fluorescence microscopy. Format: cell-based, Cricetulus griseus. Conditions: chinese hamster.
The subject of data set [5] is CHO. Description: Cytotoxicity against CHO cells assessed as chromatin condensation after 48 hrs by fluorescence microscopy. The data set is classed as cell-based, Cricetulus griseus. Conditions: chinese hamster. Put shortly:
as §2

Data set [6] relates to Phaedon cochleariae. Kind of data set: Insecticidal activity against Phaedon cochleariae larvae in disk of Chinese cabbage leaf at 500 g/ha treated as spray. Format: functional, organism-based. Put shortly: as §1
Data set [7] concerns Spodoptera frugiperda. Kind of data set: Insecticidal activity against Spodoptera frugiperda larvae in disk of maize leaf at 20 g/ha treated as spray. The data set is classed as functional, organism-based. Put shortly:
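Maize leaf disks (Zea mays) were sprayed, allowed to dry, then populated with S. frugiperda larvae. Mortality was scored after the desired time; '+' means at least 80% of larvae killed, 'n.a.' means none killed.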

The subject of data set [8] is Sf9. Kind of data set: Cytotoxicity against Spodoptera frugiperda Sf9 cells assessed as chromatin condensation at >10 ppm after 48 hrs by fluorescence microscopy. Format: functional, cell-based. Put shortly: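 Sf9 cells seeded in 8-well slide chambers the day before, then exposed to compound for 48 h. After two PBS washes, cells were fixed in ice-cold methanol for 10 min on ice, given two short acetone washes, rehydrated in PBS and stained with Dapi (2 µM) for 30 min. Chromatin condensation/fragmentation scored by fluorescence microscopy with a x40 objective.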

For data set [9], the system named is Phaedon cochleariae. Description: Insecticidal activity against Phaedon cochleariae larvae in disk of Chinese cabbage leaf at 20 g/ha treated as spray. The data set is classed as functional, organism-based. In short, it runs like this: as §1
Data set [10] concerns Phaedon cochleariae. Description: Insecticidal activity against Phaedon cochleariae larvae in disk of Chinese cabbage leaf treated as spray. Format: functional, organism-based.
For data set [11], the system named is Spodoptera frugiperda. Kind of data set: Insecticidal activity against Spodoptera frugiperda larvae in disk of maize leaf treated as spray. Format: functional, organism-based.
In data set [12] the test system is Sf9. Description: Cytotoxicity against Spodoptera frugiperda Sf9 cells assessed as chromatin condensation at 10 ppm after 48 hrs by fluorescence microscopy. Format: functional, cell-based. Put shortly:
as §2

The values below come from ChEMBL document CHEMBL1137753, “Insecticidal heterolignans--tubuline polymerization inhibitors with activity against chewing pests” (Bioorg Med Chem, 2009).

Molecules are shown by their SMILES. The source made the active and inactive calls. Unless noted, the rule behind the calls is not given here.

With `COc1cc(OC)cc(C2C3=C(COC3=O)Nc3c(OC)cc(OC)cc32)c1` (centres undefined), the result in the data set with Spodoptera frugiperda [1] and in the data set with Phaedon cochleariae [2] was Active.
In the case of `COc1cc(OC)cc(C2C3=C(COC3=O)Nc3cc(OC)c(OC)cc32)c1` (centres undefined), the result in the data set with Sf9 [3], with Spodoptera frugiperda [1] and in the data set with Phaedon cochleariae [6] was Active. Also, the Activity entry in the data set on CHO [4] and in the data set with CHO [5] was “Toxic” throughout.
Take `COc1ccc2c(c1)NC1=C(C(=O)OC1)C2c1cc(OC)c(OC)c(OC)c1` (centres undefined): the outcome in the data set with Spodoptera frugiperda [7] and in the data set on Phaedon cochleariae [6] was Active.
Regarding `COc1cc(OC)cc([C@@H]2C3=C(COC3=O)Nc3cc(OC)ccc32)c1`, the Activity entry in the data set with CHO [4] and with CHO [5] was “Toxic” each time. For the same compound, the result in the data set on Sf9 [8] was Active.
Turning to `COc1cc(OC)cc(C2C3=C(COC3=O)Nc3cc4c(cc32)OCO4)c1` (centres undefined), the outcome with Phaedon cochleariae [9] and with Spodoptera frugiperda [7] was Active.
With `O=C1OCC2=C1C(c1ccccc1Cl)c1cc3c(cc1N2)OCO3` (centres undefined), the outcome with Phaedon cochleariae [10] and in the data set on Spodoptera frugiperda [11] was inactive. The Activity entry in the data set with CHO [4] and in the data set with CHO [5] was “Toxic” throughout. Further, the outcome in the data set with Sf9 [12] was Active.
Consider `CCN1C2=C(C(=O)OC2)C(c2cc(OC)cc(OC)c2)c2cc3c(cc21)OCO3` (centres undefined), for which the result in the data set with Sf9 [3], in the data set with Spodoptera frugiperda [1] and in the data set with Phaedon cochleariae [6] was Active. Besides, the Activity result in the data set on CHO [4] and with CHO [5] was “Toxic” each time.
